The source made the active and inactive calls. The rule behind the calls is not given here.

The term IC50 denotes the point on the concentration scale where inhibition reaches its midpoint. By CC50 is commonly meant the concentration at which the toxic effect on the cells reaches its halfway point.

The subject of data set [1] is Human immunodeficiency virus 1. Put plainly: Antiviral activity against HIV1 LAI in human CEM-SS cells assessed as RT activity after 5 days by single passage assay. The data set is classed as functional, organism-based. Conditions: Human immunodeficiency virus 1, LAI, 120 h. The method in brief: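 CEM-SS cells kept in RPMI 1640 with 10% FCS, penicillin, streptomycin and glutamine at 37 °C, 5% CO2. Infected with HIV-1 LAI at 20 TCID50, 30 min adsorption, washed, resuspended at 10^5 cells/mL with serial compound dilutions. After 5 days, RT activity in the medium was measured. IC50 came from a median-effect plot. AZT was the positive control. Run twice.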

Data set [2] concerns Human immunodeficiency virus 1. Put plainly: Antiviral activity against HIV1 LAI in human CEM-SS cells assessed as RT activity after 4 to 8 serial passages with uninfected cells by serial passage experiment. The data set is classed as functional, organism-based. The method in brief:
(§1)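 HIV-1 LAI at multiplicity 0.01 added to 2.5×10^5 CEM-SS cells in RPMI, 4 h at 37 °C. Cells washed twice in PBS, resuspended in 1 mL medium with or without analogue at 200 μM (100 μM where cytotoxicity required). Every 4 days an equal supernatant volume went to fresh CEM-SS cells, for eight cycles. RT activity in supernatants read at each passage.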

The subject of data set [3] is Human immunodeficiency virus 1. Kind of data set: Induction of mutation in HIV1 LAI in human CEM-SS cells after 7 passages with uninfected cells. The format is functional, organism-based.
Data set [4] is described as follows: Cytotoxicity against human MT4 cells by MTT assay. The data set is classed as cell-based. The method in brief:
(§2)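 Uninfected cells grown at 37 °C, 5% CO2, in RPMI 1640 with 10% FCS, penicillin, streptomycin and glutamine, were incubated with a range of compound concentrations (up to 200 μM), run alongside the 5-day antiviral assay. Viability was read as MTT reduction to formazan by OD at 540 nm. CC50 was taken from a median effect plot of the dose-effect data.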
On the technique in general: Tetrazolium assays rely on reduction of a dye to a coloured formazan, in cell work by metabolically active cells.

Data set [5] is described as follows: Cytotoxicity against human CEM-SS cells by MTT assay. The format is cell-based. The method in brief: as §2
In data set [6] the test system is Human immunodeficiency virus 1. Kind of data set: Antiviral activity against HIV1 3B in human MT4 cells assessed as RT activity after 5 days by single passage assay. The data set is classed as functional, organism-based. To be noted: Human immunodeficiency virus 1, 3B, MT4, 120 h. The method in brief:
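MT-4 cells kept in RPMI 1640 with 10% FCS, penicillin, streptomycin and glutamine at 37 °C, 5% CO2. Infected with HIV-1 IIIB at 5 TCID50, 30 min adsorption, washed, resuspended at 10^5 cells/mL with serial compound dilutions. After 5 days, RT activity in the medium was measured. IC50 came from a median-effect plot. AZT was the positive control. Run twice.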

Data set [7] has as its system Human immunodeficiency virus 1. Kind of data set: Antiviral activity against HIV1 LAI in human CEM-SS cells assessed as RT activity after 4 serial passages with uninfected cells by serial passage experiment. The format is functional, organism-based. The method in brief:
as §1

For data set [8], the system named is Human immunodeficiency virus 1. Put plainly: Antiviral activity against HIV1 LAI in human CEM-SS cells assessed as RT activity after 8 serial passages with uninfected cells by serial passage experiment. The data set is classed as functional, organism-based. The method in brief:
as §1

`NC(=O)c1cn([C@H]2C[C@H](O)[C@@H](CO)O2)c(=O)[nH]c1=O`: the IC50 in data set [1] and in data set [6] was over 200 µM in each case. Moreover, the outcome in data set [2] was Active. The result in data set [3] and in data set [7] was inactive. Moreover, the CC50 in data set [4] and in data set [5] was over 200 µM throughout.

In the case of `O=c1[nH]c(=O)n([C@H]2C[C@H](O)[C@@H](CO)O2)cc1O`, the IC50 in data set [1] and in data set [6] was over 200 µM each time. Moreover, the CC50 in data set [4] and in data set [5] was over 200 µM throughout.

Regarding `NC(=O)Cc1cn([C@H]2C[C@H](O)[C@@H](CO)O2)c(=O)nc1N`, the IC50 in data set [1] and in data set [6] was over 200 µM each time. Also, the CC50 in data set [4] and in data set [5] was over 200 µM each time.

In the case of `NC(=O)Cc1cn([C@H]2C[C@H](O)[C@@H](CO)O2)c(=O)[nH]c1=O`, the IC50 in data set [1] and in data set [6] was over 200 µM in each case. Besides, the result in data set [2] and in data set [8] was Active. Besides, the outcome in data set [3] and in data set [7] was inactive. Besides, the CC50 in data set [4] and in data set [5] was over 200 µM throughout.

For the compound `NC(=O)Cn1c(=O)ccn([C@H]2C[C@H](O)[C@@H](CO)O2)c1=O`, the IC50 in data set [1] and in data set [6] was over 200 µM in each case. Moreover, the CC50 in data set [4] and in data set [5] was over 200 µM in each case.

In the case of `O=c1[nH]c(=O)n([C@H]2C[C@H](O)[C@@H](CO)O2)cc1CO`, the IC50 was 30 µM in data set [1] and over 130 µM in data set [6]. Also, the result in data set [2] and in data set [8] was Active. Also, the results for the CC50 in data set [4] and in data set [5] were 130 µM and 120 µM, respectively. The result in data set [7] was inactive.

Take `NC(=O)c1cn([C@H]2C[C@H](O)[C@@H](CO)O2)c(=O)nc1N`: the IC50 in data set [1] and in data set [6] was over 200 µM throughout. The CC50 in data set [4] and in data set [5] was over 200 µM throughout.

As for `Cc1cn([C@H]2C[C@H](N=[N+]=[N-])[C@@H](CO)O2)c(=O)[nH]c1=O` [ZIDOVUDINE], the CC50 in data set [4] and in data set [5] was over 1 µM each time. The IC50 in data set [6] was found to be 0.018 µM.

As for `Nc1nc(=O)n([C@H]2C[C@H](O)[C@@H](CO)O2)cc1CO`, the figures for the IC50 in data set [1] and in data set [6] were 24 µM and over 200 µM, respectively. The result in data set [2] was Active. For the same compound, the CC50 in data set [4] and in data set [5] was over 200 µM throughout. Moreover, the outcome in data set [7] was inactive.

Values taken from ChEMBL document CHEMBL1156918, “5-Modified-2'-dU and 2'-dC as mutagenic anti HIV-1 proliferation agents: synthesis and activity” (J Med Chem, 2010).
